From ChEMBL document CHEMBL1155808, “Antitumor activity of bis-indole derivatives” (J Med Chem, 2008)
Activity calls are given as the source filed them. The calls are words filed in the database; no cut-off is given here. Where a SMILES comes first, the peptide text is derived from it. The star is where a group is joined. Cbz = O=C(OCc1ccccc1)*

Tests used:
MCF7 [1] = assay: Cytotoxicity against human MCF7 cells; assay type: functional, cell-based
MDA-MB-231 = assay: Cytotoxicity against human MDA-MB-231 cells; assay type: functional, cell-based
MCF7 [2] = assay: Inhibition of proteasome in human MCF7 cells assessed as effect on stability of BCA2 protein at 10 umol/L in presence of cyclohexamide after 8 hrs by Western blot
Procedure, shortened: (§1)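 MCF7 cells, 1×10^6 seeded per well, grown overnight; cycloheximide 100 μmol/L added alone or with MG-132 (10 μmol/L) or compound, total 8 and 16 h; lysates Western blotted with anti-BCA2, anti-C-erbB2 and β-actin antibodies; BCA2 and C-erbB2 levels expressed relative to β-actin by densitometry.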

MCF7 [3] = assay: Inhibition of proteasome in human MCF7 cells assessed as effect on stability of BCA2 protein at 1 umol/L in presence of cyclohexamide after 8 hrs by Western blot; procedure, shortened: as §1
MCF7 [4] = assay: Inhibition of proteasome in human MCF7 cells assessed as increase in stability of BCA2 protein at 10 umol/L in presence of cyclohexamide after 16 hrs by Western blot; procedure, shortened: as §1
[5] = Cytotoxicity against human Non-small cell lung carcinoma cells; assay type: functional
Procedure, shortened: (§2)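 NCI 60-cell-line human tumour screen, with subpanels for leukemia, melanoma, lung, colon, kidney, ovary, breast, prostate and CNS. Compounds were dissolved in DMSO and tested at five ten-fold dilutions, highest 10^-4 M (10^-3 M for some). Endpoints were GI50, TGI and LC50, reported as negative log molar. Some compounds were assayed once, others two or three times.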

[6] = Cytotoxicity against human colon cancer cells; assay type: functional; details: Cancer cell lines; procedure, shortened: as §2
[7] = Cytotoxicity against human central nervous system cancer cells; assay type: functional; details: Cancer cell lines; procedure, shortened: as §2
[8] = Cytotoxicity against human melanoma cells; assay type: functional; details: Melanoma cell
[9] = Cytotoxicity against human ovarian cancer cells; assay type: functional; details: Cancer cell lines
[10] = Cytotoxicity against human renal cancer cells; assay type: functional; details: Cancer cell lines; procedure, shortened: as §2
[11] = Cytotoxicity against human prostate cancer cells; assay type: functional; details: Cancer cell lines; procedure, shortened: as §2
[12] = Cytotoxicity against human breast cancer cells; assay type: functional; details: Cancer cell lines
Procedure, shortened: (§3)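 MTT cytotoxicity assay in breast cancer cell lines; proliferation expressed as percent growth inhibition relative to vehicle-treated control cells; IC50 reported.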

[13] = Cytotoxicity against human leukemia cells; assay type: functional; details: Leukemia cell; procedure, shortened: as §2
Hs-578T = assay: Cytotoxicity against human Hs578T cells; assay type: functional, cell-based; procedure, shortened: as §3
MCF7 [14] = assay: Inhibition of proteasome in human MCF7 cells assessed as increase in stability of BCA2 protein at 1 umol/L in presence of cyclohexamide after 16 hrs by Western blot; procedure, shortened: as §1
MCF7 [15] = assay: Effect on beta-actin stability in human MCF7 cells at 10 umol/L in presence of cyclohexamide by Western blot; assay type: functional, cell-based; procedure, shortened: as §1
MCF7 [16] = assay: Effect on C-erbB2 protein stability in human MCF7 cells at 10 umol/L in presence of cyclohexamide by Western blot; assay type: functional, cell-based; procedure, shortened: as §1
[17] = Inhibition of plasma membrane electron transport pathway in mitochondrial gene-knockout human HL60p'0 cells by WST1 reduction assay
Procedure, shortened: (§4)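 Cells at 10^5 per well in 0.1 ml pretreated 30 min with compound in DMSO (<0.1% final), then WST-1/mPMS added (final 500 µM and 20 µM); WST-1 reduction followed in real time at 450 nm; averages ± S.E.M. of four independent experiments.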

[18] = Inhibition of plasma membrane electron transport pathway in human HL60 cells by WST1 reduction assay; assay type: cell-based; details: HL-60; procedure, shortened: as §4
HL-60 = assay: Cytotoxicity against human HL60 cells after 48 hrs by MTT assay; assay type: functional, cell-based; details: HL-60, 48 h
[19] = Cytotoxicity against human mitochondrial gene-knockout human HL60p'0 cells after 48 hrs by MTT assay; assay type: functional, cell-based
[20] = Inhibition of plasma membrane electron transport pathway in human B1647 cells by WST1 reduction assay; assay type: cell-based; procedure, shortened: as §4
[21] = Inhibition of plasma membrane electron transport pathway in human HEL cells by WST1 reduction assay; assay type: cell-based; procedure, shortened: as §4
[22] = Inhibition of plasma membrane electron transport pathway in human Mo7e cells by WST1 reduction assay; assay type: cell-based; procedure, shortened: as §4
B1647 = assay: Antiproliferative activity against human B1647 cells after 48 hrs by MTT assay; assay type: functional, cell-based
HEL = assay: Antiproliferative activity against human HEL cells after 48 hrs by MTT assay; assay type: functional, cell-based
Mo7e = assay: Antiproliferative activity against human Mo7e cells after 48 hrs by MTT assay; assay type: functional, cell-based
Mus musculus = assay: Toxicity in ip dosed mouse assessed as maximum tolerated dose after 14 days; assay type: organism-based; details: in vivo, 336 h
Procedure, shortened: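 Mice received a single i.p. injection of 400 mg/kg. If the animal survived 14 days, MTD was 400 mg/kg. If it died, the dose was lowered to 200 mg/kg and then halved repeatedly until a tolerated dose was found, which was taken as the MTD.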

[23] = read-out: pLC50 (the source's name) (converted)

CC(C)C[C@@H](C=O)NC(=O)[C@H](CC(C)C)NC(=O)[C@H](CC(C)C)NC(=O)OCc1ccccc1 [MG-132] (Cbz-Leu-Leu-Leu-aldehyde)
IC50 (MCF7 [1]): 0.3 µM
IC50 (MDA-MB-231): 0.25 µM
Activity (MCF7 [2]): Active
Activity (MCF7 [3]): inactive
fold change (FC) (MCF7 [4]): > 10

O=C1Nc2cccc(Cl)c2/C1=C\c1cccc(/C=C2/C(=O)Nc3cccc(Cl)c32)n1
GI50 [5]: 0.676 µM
CC50 [5, 23]: 34.7 µM
TGI ([5]; read-out: pTGI (converted)): 2.69 µM
GI50 [6]: 0.417 µM
CC50 [6, 23]: 19.1 µM
GI50 [7]: 0.603 µM
CC50 [7, 23]: 23.4 µM
TGI ([7]; read-out: pTGI (converted)): 2.82 µM
GI50 [8]: 0.589 µM
CC50 [8, 23]: 15.8 µM
GI50 [9]: 0.501 µM
CC50 [9, 23]: 30.9 µM
TGI ([9]; read-out: pTGI (converted)): 2.82 µM
GI50 [10]: 0.427 µM
CC50 [10, 23]: 7.59 µM
TGI ([10]; read-out: pTGI (converted)): 1.51 µM
GI50 [11]: 0.437 µM
CC50 [11, 23]: 15.8 µM
TGI ([11]; read-out: pTGI (converted)): 2.09 µM
GI50 [12]: 0.389 µM
CC50 [12, 23]: 39.8 µM
TGI ([12]; read-out: pTGI (converted)): 3.31 µM
GI50 [13]: 0.0912 µM
CC50 [13, 23]: 44.7 µM
TGI ([13]; read-out: pTGI (converted)): 1.91 µM
IC50 (MCF7 [1]): 0.23 µM
IC50 (MDA-MB-231): 0.3 µM
IC50 (Hs-578T): 0.4 µM
fold change (FC) (MCF7 [14]): 2
Activity (MCF7 [15]): inactive
Activity (MCF7 [16]): inactive
IC50 [17]: > 117 µM
IC50 [18]: > 117 µM
IC50 (HL-60): 3 µM
IC50 [19]: 3 µM
IC50 [20]: 30 µM
IC50 [21]: 24 µM
IC50 [22]: 15 µM
Activity (B1647): Active
Activity (HEL): Active
Activity (Mo7e): Active
MTD (Mus musculus): 400 mg/kg
